Bioassay records (PubChem BioAssay)
A selection: hits, their analogues and other compounds. The true share with any hit is near 2.5%.
TRPML3 agonist: agonists of human TRPML3 channel; Q8TDD5; HEK293 TRPML3-YFP, Fluo-8 calcium fluorescence; 100% = the carbachol control signal; activation, % at 3 µM; hit rate 0.29% among 220,000; AID 1448;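 active means activation above its plate's cutoff, the mean activation of the plate's test wells plus 3 SD, cut at about 12% in these data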;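 further: 0% = DMSO only wells and 100% = carbachol wells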
Target sequence (Q8TDD5 whole entry, looked up): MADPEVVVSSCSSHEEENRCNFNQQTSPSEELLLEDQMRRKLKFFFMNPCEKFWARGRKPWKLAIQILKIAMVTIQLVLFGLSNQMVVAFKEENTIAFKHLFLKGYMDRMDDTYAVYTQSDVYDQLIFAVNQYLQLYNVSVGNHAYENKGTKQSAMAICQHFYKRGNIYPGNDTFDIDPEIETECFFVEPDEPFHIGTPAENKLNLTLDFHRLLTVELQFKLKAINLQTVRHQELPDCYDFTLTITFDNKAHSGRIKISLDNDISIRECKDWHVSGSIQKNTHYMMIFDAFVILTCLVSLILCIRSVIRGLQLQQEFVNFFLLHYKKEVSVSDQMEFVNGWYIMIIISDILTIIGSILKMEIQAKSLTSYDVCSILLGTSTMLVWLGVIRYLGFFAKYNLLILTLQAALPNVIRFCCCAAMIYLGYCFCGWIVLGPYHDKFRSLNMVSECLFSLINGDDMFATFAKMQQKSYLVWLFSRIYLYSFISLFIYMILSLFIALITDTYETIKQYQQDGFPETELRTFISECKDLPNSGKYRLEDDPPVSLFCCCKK
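Material: HEK293 cells stably carrying human TRPML3-YFP; compound dosing: single dose, 3 µM final nominal compound, 0.3% DMSO final; incubation: 1-h 37 °C dye load, 5-s basal, 120-s post-compound reads; technique: Fluo-8 intracellular calcium fluorescence, excitation 470-495 nm, emission 515-575 nm; read-out basis: percent activation from peak-to-basal fluorescence ratio, scaled between DMSO and carbachol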
OX1R antag-1: blocks the human orexin 1 receptor; O43613; CHO/OX1R cells, Fluo-8 calcium fluorescence, orexin A; inhibition, % at 5 µM; hit rate 0.43% among 330,000; AID 434989;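 active means inhibition above its plate's threshold, mean inhibition of all tested compounds on the plate plus 3 SD, cut at about 37% in these data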;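 further: 0% = orexin A challenge wells and 100% = SB-334867-A antagonist wells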
CHO parental Ca: counter-screen for OX1R antagonists: effect in parental CHO cells; parental CHO-K1, ATP-induced calcium, Fluo-8 fluorescence; inhibition, % at 5.6 µM; hit rate 0.63% among 330,000; AID 463079;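 active means inhibition above that plate's mean sample inhibition plus 3 SD, cut at about 26% in these data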;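 further: 0% = ATP-challenged DMSO wells and 100% = DMSO wells without ATP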
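Assay system: untransfected parental CHO cell line. Also added: ATP agonist challenge. Dosing: one dose, 5.6 µM nominal. Measured by: Fluo-8 fluorescence. Read-out: % inhibition. Benchmarks: ATP wells versus no-ATP DMSO wells. Repeats: no replicates.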
zfTRPN1 agonist: agonists of zebrafish TRPN1 channel. activation, % at 3 µM. hit rate 0.18% among 220,000. AID 1424. HEK293 zebrafish TRPN1-YFP, Fluo-8 calcium fluorescence; 100% = response to 87 µM carbachol;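 active means activation above its plate's cutoff, the mean activation of test wells on that plate plus 3 SD, cut at about 19% in these data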;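 further: 0% = DMSO alone and 100% = 87 µM carbachol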
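Control set: carbachol 87 µM as high control, DMSO as low control; system: HEK293 stable line with zebrafish TRPN1-YFP; read-out: % activation versus carbachol response; detection: intracellular calcium fluorescence with Fluo-8; doses: single test compound dose, 3 µM nominal, 0.3% DMSO; schedule: dye 1 h 37 °C plus 30 min RT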
OX1R antag-2: OX1R (human) antagonism; O43613; OX1R-expressing cells, FRET antagonist read-out; inhibition, % at 6.6 µM; hit rate 1.8% among 330,000; AID 485270; in the data active means inhibition mostly above about 38%, no sharp cut-off; inactive means mostly below about 40%;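 further: 0% = agonist challenge alone and 100% = reference antagonist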
Numbers without * were called inactive; / = no result given.

SMILES | TRPML3 agonist | OX1R antag-1 | CHO parental Ca | zfTRPN1 agonist | OX1R antag-2
CC(C)(C)C(=O)NC(=S)NNC(=O)C(c1ccccc1)c1ccccc1 | 113.7* | 92.7* | 79.5* | 167.6* | 1.0
Cc1cc(C)cc(NC(=O)CSc2ccc(-c3cccs3)nn2)c1 | -0.2 | 7.6 | -26.5 | 1.9 | 62.2*
COc1cccc(NC(=S)NC(C)c2ccc(OC)c(OC)c2)c1 (centres undefined) | 0.9 | -15.6 | -10.8 | -0.2 | 75.1*
COc1ccccc1Nc1ccc([N+](=O)[O-])cc1N | -1.7 | -26.2 | -9.8 | -4.2 | 16.2
O=C(Nc1ccc(Cl)cc1Cl)c1cc2ccccc2o1 | / | -12.4 | -6.4 | / | 1.0
CSc1ccc(/C=C(\NC(=O)c2ccccc2)C(=O)NCCN2CCOCC2)cc1 | / | -0.8 | -12.2 | / | 12.3
COc1cc(OC)cc(-c2cc(N)n(S(=O)(=O)c3cccc4nsnc34)n2)c1 | -1.4 | 16.5 | 4.4 | -3.7 | 48.7*
Cc1ccccc1N1C(=O)c2cccc3c(N(C)CCO)ccc(c23)C1=O | 17.9* | 25.9 | 17.7 | 25.8* | 15.1
CC(C)NC(=O)c1noc2cc([N+](=O)[O-])ccc12 | 1.0 | -15.2 | -5.2 | 0.9 | 67.2*
O=C(N=Nc1c(O)[nH]c2ccccc12)c1ccc(CN2CCOCC2)cc1 | 1.2 | 3.0 | -2.7 | 2.1 | 63.4*
CCNC(=O)COC(=O)c1cccc(Br)c1 | -0.1 | -10.0 | -6.3 | 2.3 | 2.4
C=CCN1C(=O)c2ccc(C(=O)N(C)CC(=O)Nc3cccc(F)c3)cc2C1=O | / | -23.2 | -9.0 | / | 3.7
C=CCOc1ccc(C(=O)/C=C2/C(=O)Nc3ccccc32)cc1 | / | -19.9 | 0.2 | / | 9.2
COc1cc(NC(=S)NCCC(c2ccccc2)c2ccccc2)c(OC)cc1Cl | 0.1 | 3.0 | -12.6 | -0.3 | 57.7*
CC(C)c1ccc(N2C(=O)[C@@H]3Cc4ccccc4CN3C2=O)cc1 | 0.8 | -3.4 | 45.2* | 2.4 | 13.3
CN1/C(=C\C=C2/SC(=S)NC2=O)C(C)(C)c2ccccc21 | 19.4* | 99.3* | 95.2* | 32.8* | 19.8
O=C(CSc1nnc(-c2ccccc2)n1Cc1ccco1)Nc1ccc2c(c1)OCCO2 | -0.3 | -14.5 | -9.7 | -0.8 | 47.8*
Cc1cccc(C(=O)NC2CCN(S(=O)(=O)c3ccc(F)cc3)CC2)c1 | / | 16.1 | 41.2* | / | 10.0
C=CCNc1nc2c(c(=O)n(C)c(=O)n2C)n1Cc1ccc(F)cc1 | -0.2 | -30.8 | 40.1* | -0.5 | 29.4
CS(=O)(=O)c1ccc(NCCc2ccc(S(N)(=O)=O)cc2)c([N+](=O)[O-])c1 | / | -11.1 | 0.3 | / | 63.7
O=C(Nc1ncc([N+](=O)[O-])s1)c1cccc([N+](=O)[O-])c1 | 3.1 | -4.1 | 12.8 | 12.6 | 39.4*
O=C(/C=C/c1ccc(Cl)c([N+](=O)[O-])c1)Nc1cccc(NC(=O)c2ccco2)c1 | 0.0 | 8.2 | 7.1 | 3.0 | 57.6*
Cc1ccc(C(=O)NC2CCCC2)s1 | / | -3.0 | -2.0 | / | -1.8
c1ccc(Nc2nc(-c3ccccn3)cs2)cc1 | 0.2 | -14.7 | -24.3 | -1.4 | 76.6*
COC(=O)CNC(=O)CN(c1ccc(OC)cc1OC)S(=O)(=O)c1ccccc1 | / | 6.5 | -13.5 | / | 2.3
SMILES | TRPML3 agonist | OX1R antag-1 | CHO parental Ca | zfTRPN1 agonist | OX1R antag-2
COc1ccccc1NC(=O)CCCCCN1C(=O)c2cccc3cccc(c23)C1=O | / | -30.3 | -29.6 | / | 27.9
O=C(CSc1ccc(Cl)cc1)N/N=C/c1ccc([N+](=O)[O-])o1 | / | -19.2 | -7.2 | / | 25.4
Cc1ccc(S(=O)(=O)N(C)CC(=O)Nc2cc(C)ccn2)cc1 | / | 0.5 | -10.2 | / | 14.8
COc1ccc(CCNC(=O)c2cc3c(=O)n4cccc(C)c4nc3n(CCCN3CCOCC3)c2=N)cc1 | / | -18.0 | -16.3 | / | 22.8
COc1ccc(OC)c(NC(=O)C(C)SCc2nc3sc(C)c(C)c3c(=O)[nH]2)c1 (centres undefined) | / | 23.2 | -33.1 | / | 53.7*
C(#Cc1ccc2c(c1)COc1c3ccccc3nn1-2)c1ccccc1 | / | -49.7 | -16.4 | / | 18.1
O=C(N/N=C/c1ccc(-c2ccc([N+](=O)[O-])cc2)o1)C(O)c1ccccc1 (centres undefined) | 1.1 | -17.4 | -11.8 | -0.5 | 17.7
O=C(N/C=C\n1cnc2cc(C(F)(F)F)ccc21)c1ccc([N+](=O)[O-])cc1 | 0.0 | -25.0 | 2.4 | -0.5 | 18.1
CC(=O)Nc1cccc(C(=O)/C=C/c2ccc(N(C)C)cc2)c1 | 20.0* | 100.3* | 81.6* | 43.8* | 20.6
Cc1cc(C(=O)Nc2ccc3c(c2)CCC3)ccc1[N+](=O)[O-] | / | 13.0 | -22.3 | / | 45.3*
CCOc1ccc(OCCC(=O)OC(C)C(=O)Nc2ccc(C(C)=O)cc2)cc1 (centres undefined) | / | -24.9 | -7.8 | / | 3.9
